Entries after “also recorded” stand apart in the source; their conditions may differ. Where two headings read alike, the source gives them in different places.
What was measured:
SHP2 = molecular target: T1, SHP2 (Homo sapiens, UniProt Q06124); assay: PTP selectivity panel; format: biochemical
T1 sequence (Q06124 247-517 limits assumed): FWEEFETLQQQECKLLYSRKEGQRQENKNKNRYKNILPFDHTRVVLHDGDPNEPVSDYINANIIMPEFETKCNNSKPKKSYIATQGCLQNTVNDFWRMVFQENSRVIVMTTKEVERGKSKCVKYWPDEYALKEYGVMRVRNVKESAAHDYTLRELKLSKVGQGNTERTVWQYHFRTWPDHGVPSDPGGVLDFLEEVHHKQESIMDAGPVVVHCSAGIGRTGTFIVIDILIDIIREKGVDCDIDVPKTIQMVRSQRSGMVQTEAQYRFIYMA
In short: (§1)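 Recombinant catalytic domains in pH 7.0 buffer (50 mmol/L MOPS, 100 mmol/L NaCl, 1 mmol/L EDTA, 1 mmol/L DTT, 1 mg/mL BSA). Enzyme preincubated with test compound 5 min at 37 °C. Then pNPP (100 mmol/L stock) added, 10 min at 37 °C. Stopped with NaHCO3; p-nitrophenol read at 405 nm. IC50 by fitting concentration–inhibition curves; triplicate points.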

L6 myotubes = conditions: ref Choi et al [19]; cited from earlier work
HePTP = molecular target: T2, HePTP (Homo sapiens, UniProt P35236); assay: PTP selectivity panel; format: biochemical
T2 sequence (P35236 97-350 limits assumed): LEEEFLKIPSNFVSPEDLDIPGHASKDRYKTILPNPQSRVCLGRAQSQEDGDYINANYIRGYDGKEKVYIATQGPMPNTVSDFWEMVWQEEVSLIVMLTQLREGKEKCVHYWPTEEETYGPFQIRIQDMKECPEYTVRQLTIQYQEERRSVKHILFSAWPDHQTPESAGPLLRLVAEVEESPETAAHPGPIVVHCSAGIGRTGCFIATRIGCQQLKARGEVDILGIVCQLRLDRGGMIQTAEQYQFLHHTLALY
In short: as §1

PTP1B = molecular target: T3, PTP1B (Homo sapiens, UniProt P18031); assay: PTP1B inhibition measurement; format: biochemical
T3 sequence (P18031 3-277 limits assumed): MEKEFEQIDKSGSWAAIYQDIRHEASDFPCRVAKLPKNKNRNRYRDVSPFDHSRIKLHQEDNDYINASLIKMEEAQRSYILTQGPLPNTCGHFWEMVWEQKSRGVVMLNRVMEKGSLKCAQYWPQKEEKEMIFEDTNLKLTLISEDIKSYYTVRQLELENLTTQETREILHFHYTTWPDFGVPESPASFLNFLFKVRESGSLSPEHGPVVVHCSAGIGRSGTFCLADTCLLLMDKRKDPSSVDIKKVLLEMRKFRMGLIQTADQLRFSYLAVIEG
In short: as §1

[1] = test system: insulin signaling (IRβ, AKT, ERK1/2, GLUT4, phosphotyrosine) in C2C12 myotubes; assay: Western blot of insulin signaling in insulin-stimulated C2C12 myotubes; format: cell-based
In short: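 C2C12 myoblasts at 75% confluence were differentiated in DMEM with 2% horse serum for 4–6 days. Myotubes were pretreated 1 h with test compound (in DMSO), then given 10 nM insulin for 10 min. Whole-cell lysates and plasma-membrane fractions were blotted (10% SDS-PAGE) for phospho/total IRβ, AKT, ERK1/2, GLUT4, phosphotyrosine and actin; ECL detection. Phospho normalised to total, expressed as fold of insulin alone; n=3.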

PPAR-γ = conditions: in vitro; ref Atanasov et al [18]; cited from earlier work
[2] = test system: murine and human adipocytes; conditions: ref Alonso-Castroa et al [20]; cited from earlier work
T2DM mice = format: in vivo; conditions: for Serum TC / Serum TG / Body weight / Effect on serum TC and TG: T2DM mice; for Serum TC / Serum TG: 200 mg/kg oral once per day, mean ± SD (n=8–10); for Body weight: 200 mg/kg oral once a day for 8 weeks; for Effect on serum TC and TG: 200 mg/kg oral, 8 weeks
In short: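 Male Kunming mice (8 weeks, 18–22 g) fed high-fat diet (20% sucrose, 10% lard, 2.5% cholesterol, 1% sodium cholate, 66.5% chow) for 4 weeks. After an 8 h fast, STZ 35 mg/kg i.p. in citrate-buffered saline pH 4.4, daily for 1 week. Test compound by oral gavage daily for 8 weeks, DMSO stock diluted in 0.9% saline; saline vehicle. Weekly 8-h-fasted tail-vein glucose (glucometer) and body weight; serum TG/TC by kits.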

C2C12 cells = assay: MTT cytotoxicity assay; format: cell-based; conditions: 24 hours
In short: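 C2C12 cells were grown in DMEM with 10% FBS at 37 °C, 5% CO2, seeded in 96-well plates and exposed to test compound for 24 h. MTT (5 mg/mL stock) was added for 4 h at 37 °C. Formazan was dissolved in DMSO and read at 490 nm. Viability is relative to untreated control (100%). Six wells per treatment; three independent experiments.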

[3] = test system: insulin signaling (IRβ, AKT, ERK1/2, phosphotyrosine) in adipose tissue, skeletal muscle, and liver; assay: Western blot of insulin signaling in tissues of T2DM mice; format: in vivo; conditions: 200 mg/kg, 8 weeks
In short: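 After 8 weeks of dosing, subcutaneous adipose, skeletal muscle and liver were snap-frozen and homogenised in SDS sample buffer lacking bromophenol blue, then spun 12,000 × g, 20 min, 4 °C. 20 µg protein run on 8–10% SDS-PAGE. Membranes blocked 2 h in 3% BSA/TBST; primaries overnight at 4 °C, HRP secondaries 2 h. ECL and densitometry; phospho normalised to total, normal mice = 100%; n=3.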

PTP1B−/− mice = assay: Honokiol treatment of PTP1B gene knockout mice; format: in vivo; conditions: pre-experiments, Figure S2
TCPTP = molecular target: T4, TCPTP (Homo sapiens, UniProt P17706); assay: PTP selectivity panel; format: biochemical
T4 sequence (P17706 5-275 limits assumed): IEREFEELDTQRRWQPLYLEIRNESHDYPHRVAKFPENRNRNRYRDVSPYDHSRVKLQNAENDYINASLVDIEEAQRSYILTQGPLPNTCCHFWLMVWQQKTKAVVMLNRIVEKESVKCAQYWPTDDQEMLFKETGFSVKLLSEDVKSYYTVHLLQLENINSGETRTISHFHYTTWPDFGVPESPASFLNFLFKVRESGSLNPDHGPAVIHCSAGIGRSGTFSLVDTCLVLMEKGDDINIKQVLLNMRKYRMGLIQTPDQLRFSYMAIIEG
In short: as §1

SHP1 = molecular target: T5, SHP1 (Homo sapiens, UniProt P29350); assay: PTP selectivity panel; format: biochemical
T5 sequence (P29350 244-515 limits assumed): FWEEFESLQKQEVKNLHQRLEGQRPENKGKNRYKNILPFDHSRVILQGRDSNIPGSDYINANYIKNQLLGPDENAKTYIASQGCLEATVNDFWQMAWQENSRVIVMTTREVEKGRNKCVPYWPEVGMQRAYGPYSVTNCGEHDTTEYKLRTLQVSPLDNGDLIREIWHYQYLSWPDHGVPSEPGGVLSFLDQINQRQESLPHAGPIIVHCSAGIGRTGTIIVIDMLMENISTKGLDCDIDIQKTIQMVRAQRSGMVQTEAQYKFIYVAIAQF
In short: as §1

[4] = honokiol 0 to 30 µM 1 hour, then 10 nM insulin 10 minutes

In the case of `C=CCc1ccc(O)c(-c2ccc(O)c(CC=C)c2)c1` [Honokiol], the IC50 (SHP2) is listed as 785.5 ± 6.83 µM, the “Selectivity on PTP1B over SHP2” value (SHP2; from IC50 values) is listed as ~ 12 fold and the Glucose uptake (L6 myotubes) is listed as “stimulates glucose uptake”. The IC50 (HePTP) was 890 ± 9.46 µM, the “Selectivity on PTP1B over HePTP” value (HePTP; from IC50 values) was ~ 14 fold and the Ki (PTP1B) was 6.67 µM. The “Inhibition type on PTP1B” value (PTP1B; Lineweaver–Burk plot, 1/v versus 1/[pNPP]) was “reversible competitive inhibitory activity; also recorded: competing with the substrate for the enzyme active site”, the “Tyrosine phosphorylations of cellular proteins” value [1] was “enhanced” and the “Insulin-induced GLUT4 level in the plasma membrane fraction” value ([1]; GLUT4 in whole cell lysates not altered) was “dose-dependently increased”. The “Insulin-stimulated tyrosine phosphorylation of ERK” value [1, 4] was “enhances”, the “Insulin-stimulated tyrosine phosphorylation of IRβ” value [1, 4] was “largely enhanced” and the “Serine phosphorylation of AKT” value [1, 4] was “enhances”. The PPAR-γ activation (PPAR-γ) was “novel nonadipogenic partial PPAR-γ activator”, the Glucose uptake [2] was “stimulates glucose uptake” and the “Serum TC” value (T2DM mice; 0 week) was 3.62 ± 0.15 mmol/L. For the same molecule, the “Serum TG” value (T2DM mice; 0 week) was 0.51 ± 0.03 mmol/L, the “Serum TC” value (T2DM mice; 8 week) was 3.67 ± 0.16 mmol/L and the “Serum TG” value (T2DM mice; 8 week) was 0.48 ± 0.03 mmol/L. For the same molecule, the Body weight (T2DM mice) was “decreased at early treatment and then gradually increased”, the “Effect on serum TC and TG” value (T2DM mice) was “does not affect TC and TG” and the Macroscopic organ toxicity (T2DM mice; brain, heart, kidneys, liver, spleen, stomach, large and small intestine, and lungs) was “no macroscopic toxicity”. The “Dose with the most significant hypoglycemic effects (pre-experiments)” value (T2DM mice; series 10, 50, 100, 150, 200, 250, and 300 mg/kg, data not shown) was 200 mg/kg, the “Maximum concentration without cytotoxicity” value (C2C12 cells) was 40 µM and the “Serine phosphorylation of AKT in adipose tissue, skeletal muscle, and liver” value [3] was “enhanced”. The “Tyrosine phosphorylation of ERK in adipose tissue, skeletal muscle, and liver” value [3] was “enhanced”, the “Blood glucose in PTP1B−/− mice” value (PTP1B−/− mice) was “cannot affect; also recorded: No hypoglycemic potency” and the “Body weight in PTP1B−/− mice” value (PTP1B−/− mice) was “No potency of honokiol on the amelioration of body weight”. The IC50 (TCPTP) was 604.4 ± 4.89 µM, the “Selectivity on PTP1B over TCPTP” value (TCPTP; from IC50 values) was “approximately ninefold” and the IC50 (SHP1) was 763.2 ± 5.49 µM. For the same molecule, the “Selectivity on PTP1B over SHP1” value (SHP1; from IC50 values) was ~ 12 fold.
With `CN(C)C(=N)N=C(N)N` [Metformin, reference compound] the “Serum TC” value (T2DM mice; 0 week) was 3.70 ± 0.31 mmol/L, the “Serum TG” value (T2DM mice; 0 week) was 0.54 ± 0.02 mmol/L and the “Serum TC” value (T2DM mice; 8 week) was 3.57 ± 0.11 mmol/L. The “Serum TG” value (T2DM mice; 8 week) was 0.49 ± 0.04 mmol/L, the Body weight (T2DM mice) was “stable body weight” and the “Effect on serum TC and TG” value (T2DM mice) was “no significant difference”.

From PMC4675651 (Drug Design, Development and Therapy, 2015)
